Test: Inhibition of Saccharomyces cerevisiae alpha-glucosidase using p-nitrophenyl-alpha-D-glucopyranoside as substrate preincubated for 15 mins
Method in brief: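 Yeast enzyme at 0.6 U/mL in 0.1 M potassium phosphate buffer, pH 6.8. It was preincubated at 37 °C with test compound in water containing 0.5% DMSO. The reaction was started with 5.0 mM PNPG solution in the same buffer and incubated at 37 °C. It was stopped with 0.2 M Na2CO3 in phosphate buffer. Released p-nitrophenol was read at 405 nm, with IC50 as the output.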

Row | Structure (SMILES) | IC50 [µM]
1 | COc1cc(O[C@@H]2O[C@H](CO[C@@H]3OC[C@@H](O)[C@H](O)[C@H]3O)[C@@H](O)[C@H](O)[C@H]2O)c2c(=O)c3c(OC)c(O)ccc3oc2c1OC | 1500
2 | COc1cc(O[C@@H]2O[C@H](CO[C@@H]3OC[C@@H](O)[C@H](O)[C@H]3O)[C@@H](O)[C@H](O)[C@H]2O)c2c(=O)c3c(OC)c(OC)ccc3oc2c1OC | 383
3 | COc1cc(O[C@@H]2O[C@H](CO)[C@@H](O)[C@H](O)[C@H]2O)c2c(=O)c3c(OC)c(O)ccc3oc2c1O | 701
4 | COc1cc(O[C@@H]2O[C@H](CO[C@@H]3OC[C@@H](O)[C@H](O)[C@H]3O)[C@@H](O)[C@H](O)[C@H]2O)c2c(=O)c3c(OC)ccc(OC)c3oc2c1 | 360
5 | COc1cc(O[C@@H]2O[C@H](CO[C@@H]3OC[C@@H](O)[C@H](O)[C@H]3O)[C@@H](O)[C@H](O)[C@H]2O)c2c(=O)c3c(OC)c(OC)cc(OC)c3oc2c1 | 371
6 | COc1ccc(O)c2c(=O)c3c(O)cc(O[C@@H]4O[C@H](CO[C@@H]5OC[C@@H](O)[C@H](O)[C@H]5O)[C@@H](O)[C@H](O)[C@H]4O)c(OC)c3oc12 | 184
7 | COc1cc(O[C@@H]2O[C@H](CO[C@@H]3O[C@H](CO)[C@@H](O)[C@H](O)[C@H]3O)[C@@H](O)[C@H](O)[C@H]2O)c2c(=O)c3cccc(OC)c3oc2c1 | 956
8 | COc1cc(O[C@@H]2O[C@H](CO[C@@H]3O[C@H](CO)[C@@H](O)[C@H](O)[C@H]3O)[C@@H](O)[C@H](O)[C@H]2O)c2c(=O)c3c(O)ccc(OC)c3oc2c1 | 693
9 | COc1cc(O)c2c(=O)c3c(O)c(O[C@@H]4O[C@H](CO)[C@@H](O)[C@H](O)[C@H]4O[C@@H]4O[C@@H](C)[C@H](O)[C@@H](O)[C@H]4O)ccc3oc2c1 | > 1720
10 | COc1cc(O)c2c(=O)c3c(O[C@@H]4O[C@H](CO)[C@@H](O)[C@H](O)[C@H]4O)c(O[C@@H]4O[C@@H](C)[C@H](O)[C@@H](O)[C@H]4O)ccc3oc2c1 | 714
11 | COc1cc(O[C@@H]2O[C@H](CO[C@@H]3OC[C@@H](O)[C@H](O)[C@H]3O)[C@@H](O)[C@H](O)[C@H]2O)c2c(=O)c3c(O)c(OC)ccc3oc2c1 | 451
12 | C[C@H]1O[C@H](O[C@H]2[C@H](O)[C@@H](O)[C@@H](O[C@H]3[C@H](O)[C@@H](O)C(O)O[C@@H]3CO)O[C@@H]2CO)[C@H](O)[C@@H](O)[C@@H]1N[C@H]1C=C(CO)[C@@H](O)[C@H](O)[C@H]1O (some centres undefined) [ACARBOSE] | 627
13 | O=c1c2cc(O)c(O)cc2oc2cc(O)c([C@@H]3O[C@H](CO)[C@@H](O)[C@H](O)[C@H]3O)c(O)c12 [MANGIFERIN] | 296
14 | COc1cc(O)c2c(=O)c3c(O[C@@H]4O[C@H](CO)[C@@H](O)[C@H](O)[C@H]4O)ccc(O)c3oc2c1 [SWERTIANOLIN] | 126

Reference: ChEMBL document CHEMBL2406974, “Xanthone glycoside constituents of Swertia kouitchensis with α-glucosidase inhibitory activity” (J Nat Prod, 2013)
